Assay outcomes (PubChem BioAssay)
SKN-1 block = C. elegans SKN-1 inhibition; inhibition, % at 21.8 µM; hit rate 0.49% among 360,000; C. elegans VP596 Pgst-4::GFP/RFP ratio, acrylamide-induced, 24 h; AID 624304;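 active = interference check ratio from 0.5 to 1.5 plus GFP to RFP signal ratio inhibition reaching or exceeding a fixed threshold, cut at about 30% in these data, passing the limit was not always enough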
SUMO1 PPI mod = modulators of human SUMO1-mediated protein-protein interactions. P63165. SUMO1 binding to a labelled peptide, TR-FRET, 1 h. inhibition, % at 20 µM. hit rate 0.33% among 360,000; in the data active = inhibition above about 37%
Target sequence (P63165 whole entry, looked up): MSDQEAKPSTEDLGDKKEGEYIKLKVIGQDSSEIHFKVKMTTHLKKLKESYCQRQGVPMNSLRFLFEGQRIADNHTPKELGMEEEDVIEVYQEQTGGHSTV
MT1-MMP act inh = inhibitors of human MT1-MMP activation; HT1080 RFP-PRO-GFP cells, GFP/RFP ratio fluorescence, overnight; percent of plate control window, DMSO zero; AID 651647; GFP/RFP ratio change, % at 20 µM; hit rate 0.061% among 360,000; P50281;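 active = GFP/RFP ratio change of at least 30% with cell ATP level not reduced by more than half and red fluorescence within 50% of control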
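system = RFP-PRO-GFP reporter HT1080 cells | dosing = 20 µM single dose, 1% DMSO | timing = overnight cell settling, then overnight compound exposure, 37 °C, 5% CO2 | read-out basis = GFP/RFP fluorescence ratio | controls = DMSO and RFP-L50D-GFP cell wells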
DNMT1 inh = DNMT1 (human) enzyme inhibition; DNMT1 molecular beacon, Hinp1I cleavage, fluorescence; inhibition (reported as % activation of signal), % at 10 µM; hit rate 0.83% among 360,000; AID 588458; in the data active = inhibition above about 50%
CSN deneddyl inh = blocks human CSN-mediated cullin deneddylation | Purified CSN, SCF-Nedd8-OG deneddylation, fluorescence polarization | Q92905 | inhibition, % at 12.5 µM | hit rate 0.38% among 360,000;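 active = pattern-corrected inhibition above about 35%, with an unprinted fluorescence ratio check between 0.5 and 1.5, limit read from the data, passing the limit was not always enough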;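 also: 0% = enzyme with substrate and 100% = substrate without enzyme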
Target sequence (Q92905 whole entry, looked up, one chain of several): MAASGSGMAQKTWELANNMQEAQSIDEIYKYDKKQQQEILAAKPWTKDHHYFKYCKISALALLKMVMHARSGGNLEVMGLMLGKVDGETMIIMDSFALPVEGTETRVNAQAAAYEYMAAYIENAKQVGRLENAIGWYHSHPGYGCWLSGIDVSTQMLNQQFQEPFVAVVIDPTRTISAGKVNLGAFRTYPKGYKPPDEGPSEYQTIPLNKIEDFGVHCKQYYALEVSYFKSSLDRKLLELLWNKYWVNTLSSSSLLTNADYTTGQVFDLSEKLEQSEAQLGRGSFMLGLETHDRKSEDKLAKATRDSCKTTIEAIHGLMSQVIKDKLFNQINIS
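Test system: purified human Csn5 enzyme expressed in HEK293T cells. Amount: 0.24 nM enzyme. Reagent: SCFSkp2-Nedd8OG substrate at 10 nM final. Schedule: 90 min incubation of compound, enzyme and substrate at room temperature. Detection: fluorescence polarization. Read-out: % inhibition of substrate cleavage by Csn5.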
Rpn11 block = blocks the human proteasome subunit Rpn11. human 26S proteasome, Ub4-pepOG fluorescence polarization; 20S core pre-blocked with epoxomicin. inhibition, % at 20 µM. hit rate 0.59% among 360,000;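 active = inhibition at 20 µM, scaled to each plate's controls, above about 33%, limit read from the data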
DNMT1 inh conf = DNMT1 inhibition confirmation, single concentration | shares compounds with DNMT1 inh | DNMT1 molecular beacon HinP1I cleavage, fluorescence | inhibition, % at 10 µM | hit rate 8% among 2,300;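 active = average inhibition of at least 30% in the single-concentration confirmation test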
DNMT1 interf = shows spectral interference in the DNMT1 beacon assay; hit rate 1% among 2,300; AID 602387; DNMT1 molecular beacon spectral interference counterscreen, fluorescence 485/520; activation (fluorescence interference), % at 10 µM; shares compounds with DNMT1 inh;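 active = activation of at least 30% at 10 µM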;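 also: DNMT1 catalytic domain with a HinP1I cleavage step and a FAM/dabcyl DNA beacon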
An asterisk follows results filed as active; nt = not tested or not shown. Most compounds without a hit are left out; they make up all but 2.3% or so of the library.

SMILES | SKN-1 block | SUMO1 PPI mod | MT1-MMP act inh | DNMT1 inh | CSN deneddyl inh | Rpn11 block | DNMT1 inh conf | DNMT1 interf
O=C(N=Nc1c(O)[nH]c2ccc(Br)cc12)c1cc(-c2cccs2)nc2ccccc12 | 2 | 5 | 4 | 65* | 8 | -1 | -1 | -12
CCOc1ccc(N2C(=O)CSC2=S)cc1 | 1 | 1 | 14 | -4 | 0 | -5 | nt | nt
O=C(NC1CCCCC1)c1cc(S(=O)(=O)N2CCN(c3ccccc3)CC2)ccc1Cl | 16 | 0 | 2 | 7 | 2 | -1 | nt | nt
Cc1cc(/C=C\c2nc(O)c([N+](=O)[O-])c(=O)[nH]2)c(C)n1-c1ccccc1 | 5 | 18 | 0 | 74* | 19 | -10 | 7 | 4
O=C(NCc1ccccc1C(F)(F)F)c1cccc2c1C(=O)c1ccc(N3CCOCC3)cc1S2(=O)=O | 0 | -2 | -15 | 62* | 32 | 12 | 7 | 8
CCOC(=O)[C@]12CCC=C1N(CCC1=CCCCC1)C(=O)[C@H](CC(=O)N1CCOCC1)C2 | -16 | 3 | 3 | nt | -10 | nt | nt | nt
Cc1ccc(S(=O)(=O)c2cc3c(=O)n4ccccc4nc3n(Cc3ccco3)c2=N)cc1 | 16 | 4 | -14 | 69* | 38* | -2 | 1 | -2
Cc1cc(NC(=O)CSc2nc3sc4c(c3c(=O)n2C)CCCC4)no1 | -8 | 2 | -2 | 56* | 5 | 0 | 3 | -10
COc1ccc2nc(C)cc(SCC(=O)Nc3c(C)cc(C)cc3C)c2c1 | 2 | -3 | 4 | 55* | 9 | 13 | 4 | -1
Oc1ccc(-c2nc3ccccc3s2)cc1 | -11 | -4 | -2 | 2 | -4 | 1 | nt | nt
Cc1ccc(/C=C2\C(=N)N3N=C(CC(=O)N4CCCCC4)SC3=NC2=O)cc1 | 7 | -1 | -2 | 1 | 2 | 9 | nt | nt
Cc1nc2ccccc2n1C(c1cccnc1)c1nc2ccccc2[nH]1 (stereo not drawn) | 3 | -18 | 1 | nt | 0 | nt | nt | nt
O=C(CCCOc1ccc(Cl)cc1Cl)NNC(=O)c1ccc(NC(=O)c2ccccc2)cc1 | -7 | 0 | 3 | 73* | 22 | 33 | 0 | -2
C(=C\c1ccccc1)/CN1CCN(C(c2nnnn2Cc2ccccc2)C2CC2)CC1 (stereo not drawn) | 11 | 2 | 5 | 4 | -7 | -1 | nt | nt
COc1ccc(-n2c(SCC(=O)N3CCc4ccccc43)nnc2-c2c[nH]c3ccccc23)cc1 | -10 | 2 | 8 | 67* | 33 | -5 | -3 | -5
NS(=O)(=O)c1ccc(-c2ccc(C=C3C(=O)c4ccccc4C3=O)o2)cc1 | 3 | -4 | 2 | 0 | -3 | -2 | nt | nt
O=C(/C=C/c1ccco1)N(c1ccccn1)c1ccccn1 | 3 | 19 | -5 | 97* | 26 | -6 | 6 | -3
Cc1ccc(S(=O)(=O)N2[C@@H](CO)CO[C@H]2CC(=O)OCc2ccccc2)cc1 | 4 | -8 | 9 | nt | -1 | nt | nt | nt
CC(=O)c1sc2nc(-c3ccco3)ccc2c1N | 13 | 29 | -9 | 67* | 37 | -5 | 5 | 7
c1ccc(-c2cc(-c3nn4c(-c5ccco5)nnc4s3)c3ccccc3n2)cc1 | 9 | 18 | -5 | 55* | 18 | -5 | 4 | -3
COC(=O)c1ccc(Nc2cc(C)nc3ccc(C)cc23)cc1 | 4 | -13 | 1 | 2 | 2 | 1 | nt | nt
Cc1ccccc1S(=O)(=O)NC(=O)C1(C)CCN1C(=O)CCc1ccc(Cl)cc1Cl (stereo not drawn) | -6 | 4 | 0 | 0 | -1 | 1 | nt | nt
Cc1cc(NC(=O)CS(=O)(=O)c2cn(Cc3cccc(C(F)(F)F)c3)c3ccccc23)no1 | -1 | 6 | -5 | 4 | 31 | -3 | nt | nt
Cc1cccn2c(=O)c(C=O)c(N3CC(C)OC(C)C3)nc12 (stereo not drawn) | 3 | -9 | -1 | -1 | 22 | -6 | nt | nt
